According to PMC3212727 (The Journal of Experimental Medicine, 2006):

Experiments:
[1] = system: TAP1-GFP in MelJuSo cells; test: TAP mobility assay; assay type: cell-based, human; conditions: FRAP; for initial increase in intracellular peptides: measured 1 h after irradiation, Fig. 2A and unpublished data
Summary of the method: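 FRAP was run at 37°C on MelJuSo cells stably expressing TAP1-GFP, imaged 1 h after 4 Gy γ-irradiation. Some cells were pretreated with 10 μM lactacystin for 30 min, ATP-depleted with 0.05% NaAz plus […] 2-deoxyglucose for 30 min, or given cycloheximide. An ER spot was bleached at full laser power and recovery followed with an attenuated beam. Diffusion coefficient came from bleach-corrected recovery half-times: ≥3 experiments, mean ± SD.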

mTOR pathway [2] = test: Surface MHC class I expression of MelJuSo cells; assay type: cell-based, human; conditions: 25 Gy, 20 nM rapamycin, W6/32 flow cytometry, n = 4
Summary of the method: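 Human melanoma MelJuSo cells received 0–25 Gy γ-irradiation (137Cs, 0.75 Gy/min). They were cultured for the stated times with or without 20 nM rapamycin, stained for surface MHC class I with W6/32 and analysed by flow cytometry, with a background control lacking primary antibody. Mean fluorescence intensity was expressed relative to nonirradiated control cells.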

mTOR pathway [3] = test: Biosynthetic labeling and immunoprecipitation of MHC molecules; assay type: cell-based, human; conditions: HLA-A2-GFP MelJuSo, 0, 10 or 20 Gy, 6 h, 10 nM rapamycin, 35S-methionine/cystein 1 h
mTOR pathway [4] = test: GFP expression of irradiated MelJuSo cells by flow cytometry; assay type: cell-based, human; conditions: 20 nM rapamycin
Summary of the method: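 MelJuSo cells stably transfected with EGFP in pcDNA3 (CMV promoter) received 0 or 25 Gy γ-irradiation (137Cs, 0.75 Gy/min), with or without 20 nM rapamycin. GFP fluorescence was read by flow cytometry at 0, 4 or 24 h after irradiation. n = 6, mean ± SD.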

MC38 cells [5] = test: H2-Kb expression of MC38 cells by flow cytometry; assay type: cell-based, mouse; conditions: MC38, 20 Gy, 24 h, 20 nM rapamycin; FITC mAb H-2Kb
Summary of the method: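 MC38 murine colon adenocarcinoma cells (H-2b) were γ-irradiated with 20 Gy (137Cs, 0.75 Gy/min) and cultured 24 h with or without 20 nM rapamycin. They were then stained with FITC-labelled anti-H-2Kb mAb and analysed by flow cytometry against an isotype control antibody. Percentage of positive cells and mean fluorescence intensity were reported.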

MC38 cells [6] = test: 111In release cytotoxicity assay with gp70-specific CTL; assay type: cell-based, mouse; conditions: 20 nM rapamycin 24 h, then 18 h with CTL

SMILES	initial increase in intracellular peptides [1]	TAP activity in irradiated cells ([1]; pretreatment before irradiation, 4 Gy, measured 1 h later, n = 9)	MHC class I expression 4 h after irradiation (mTOR pathway [2]; 4 h)	radiation-induced increase in MHC class I expression 24 h after irradiation (mTOR pathway [2]; 24 h)	translation of GFP-tagged and endogenous MHC class I molecules, H chains and MHC class II molecules (mTOR pathway [3])	GFP expression in response to ionizing radiation (mTOR pathway [4]; MelJuSo-EGFP (CMV promoter), 25 Gy, 24 h, n = 6)	GFP expression in nonirradiated cells (mTOR pathway [4]; MelJuSo-EGFP, no radiation)	radiation-induced up-regulation of MHC class I expression (MC38 cells [5])	lysis of irradiated MC38 cells by gp70-specific CTL (MC38 cells [6]; 20 Gy, E:T 100:1 to 3.125:1)	CTL recognition of nonirradiated cells (MC38 cells [6]; MC38, no radiation)
C[C@@H]1C[C@@H]([C@H](O)CC2CC(=O)NC(=O)C2)C(=O)[C@@H](C)C1 [cycloheximide]	not inhibited	no effect on TAP activity	–	–	–	–	–	–	–	–
CO[C@H]1C[C@@H]2CC[C@@H](C)[C@@](O)(O2)C(=O)C(=O)N2CCCC[C@H]2C(=O)O[C@H]([C@H](C)C[C@@H]2CC[C@@H](O)[C@H](OC)C2)CC(=O)[C@H](C)/C=C(\C)[C@@H](O)[C@@H](OC)C(=O)[C@H](C)C[C@H](C)/C=C/C=C/C=C/1C [rapamycin]	not inhibited	–	No effect	markedly reduced	inhibited	no increase in GFP expression	decreased GFP expression	can be inhibited	enhanced lysis in a rapamycin-dependent fashion	no effect
